# Source: ChEMBL document CHEMBL1123621, “Total synthesis and biological evaluation of structural analogues of compactin and dihydromevinolin” (J Med Chem, 1987)
# Target: T1, 3-hydroxy-3-methylglutaryl-coenzyme A reductase (Rattus norvegicus, UniProt P51639)
# T1 sequence (P51639 whole entry): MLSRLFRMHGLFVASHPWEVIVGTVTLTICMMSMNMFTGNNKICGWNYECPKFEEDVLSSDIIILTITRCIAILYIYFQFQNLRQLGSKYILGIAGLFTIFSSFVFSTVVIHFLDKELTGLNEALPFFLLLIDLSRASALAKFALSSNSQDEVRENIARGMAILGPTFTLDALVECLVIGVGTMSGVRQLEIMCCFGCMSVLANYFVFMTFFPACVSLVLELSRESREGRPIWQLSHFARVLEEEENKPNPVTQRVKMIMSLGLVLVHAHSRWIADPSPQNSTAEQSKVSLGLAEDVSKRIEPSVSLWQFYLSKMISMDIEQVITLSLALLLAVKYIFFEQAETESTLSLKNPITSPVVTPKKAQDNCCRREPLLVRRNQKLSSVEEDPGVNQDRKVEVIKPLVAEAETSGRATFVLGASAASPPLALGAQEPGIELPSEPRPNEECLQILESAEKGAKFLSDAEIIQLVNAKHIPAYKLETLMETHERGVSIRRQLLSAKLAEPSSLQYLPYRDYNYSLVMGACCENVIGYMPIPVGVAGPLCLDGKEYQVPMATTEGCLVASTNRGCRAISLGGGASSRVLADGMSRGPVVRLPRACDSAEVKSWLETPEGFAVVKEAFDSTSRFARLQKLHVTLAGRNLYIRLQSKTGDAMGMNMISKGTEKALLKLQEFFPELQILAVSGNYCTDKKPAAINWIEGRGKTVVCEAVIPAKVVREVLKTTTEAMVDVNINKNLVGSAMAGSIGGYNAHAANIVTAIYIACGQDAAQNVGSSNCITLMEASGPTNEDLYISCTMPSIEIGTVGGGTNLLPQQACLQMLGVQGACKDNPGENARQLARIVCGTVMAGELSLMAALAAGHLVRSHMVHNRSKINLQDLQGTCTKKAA
# Test: Inhibition of HMG-CoA reductase in rat liver microsomes
# Design: species or system Microsome
# Details: read-out: I50
# Outline: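 Rat liver microsomes (0.068 mg protein) in 150 mM phosphate pH 6.8, 180 mM KCl, 16 mM EDTA, 9 mM DTT, 10.0 mM glucose 6-phosphate, 2.1 mM NADP, G6P dehydrogenase, 20 μM (R,S)-[3-14C]HMG-CoA. Lactones were preincubated 30 min at 37 °C for ring opening. Inhibitors were given in DMSO. Reaction stopped with KOH; initial mevalonate rate measured. Four concentrations over four log units, in duplicate; I50 extrapolated from %inhibition vs log concentration.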
row,Compound,IC50
1,CC[C@H](C)C(=O)O[C@@H]1CCC=C2C=C[C@@H](C)[C@@H](COC(=O)CCCC(=O)O)[C@@H]21,110000 nM
2,CC[C@H](C)C(=O)O[C@H]1CCC=C2C=C[C@H](C)[C@H](CC[C@@H]3C[C@@H](O)CC(=O)O3)[C@H]21 [MEVASTATIN],13 nM
3,CC[C@H](C)C(=O)O[C@@H]1CCC=C2C=C[C@@H](C)[C@@H](CC[C@H]3C[C@@H](O)CC(=O)O3)[C@@H]21,79000 nM
4,CC[C@H](C)C(=O)O[C@H]1CCC=C2C=C[C@H](C)[C@H](COC(=O)C[C@@H](O)CC(=O)O)[C@H]21,630 nM
5,CC[C@H](C)C(=O)O[C@@H]1CCC=C2C=C[C@@H](C)[C@@H](COC(=O)C[C@H](O)CC(=O)O)[C@@H]21,25000 nM
6,CC[C@H](C)C(=O)O[C@H]1CCC=C2C=C[C@H](C)[C@H](/C=C/C(=O)C[C@@H](O)CC(=O)O)[C@H]21,630 nM
7,CC[C@H](C)C(=O)O[C@H]1CCC=C2C=C[C@H](C)[C@H](COC(=O)C[C@H](O)CC(=O)O)[C@H]21,5000 nM

# Continued, values first:
row,IC50,Compound
1,4000 nM,CC[C@H](C)C(=O)O[C@H]1CCC=C2C=C[C@H](C)[C@H](CC[C@@H]3C[C@H](O)CC(=O)O3)C21 (some centres not stated)
2,32 nM,CC[C@H](C)C(=O)O[C@H]1CCC=C2C=C[C@H](C)[C@H](CCC(=O)C[C@@H](O)CC(=O)O)[C@H]21
3,2000 nM,CC[C@H](C)C(=O)O[C@H]1CCC=C2C=C[C@H](C)[C@H](CC[C@H]3C[C@@H](O)CC(=O)O3)C21 (some centres not stated)
4,320 nM,CC[C@H](C)C(=O)O[C@H]1C[C@@H](C)C[C@@H]2C=C[C@H](C)[C@H](/C=C/C(=O)C[C@@H](O)CC(=O)O)C12 (some centres not stated)
5,10000 nM,CC[C@H](C)C(=O)O[C@@H]1CCC=C2C=C[C@@H](C)[C@@H](CC[C@@H]3C[C@@H](O)CC(=O)O3)[C@@H]21
6,1.6 nM,CC[C@H](C)C(=O)O[C@H]1C[C@@H](C)C[C@@H]2C=C[C@H](C)[C@H](CC[C@@H]3C[C@@H](O)CC(=O)O3)C12 (some centres not stated)
7,2000 nM,CC[C@H](C)C(=O)O[C@H]1CCC=C2C=C[C@H](C)[C@H](CC[C@H]3C[C@H](O)CC(=O)O3)C21 (some centres not stated)
8,7100 nM,CC[C@H](C)C(=O)O[C@H]1CCC=C2C=C[C@H](C)[C@H](COC(=O)CCCC(=O)O)C21 (some centres not stated)
9,> 25000 nM,CC[C@H](C)C(=O)O[C@@H]1CCC=C2C=C[C@@H](C)[C@@H](COC(=O)C[C@@H](O)CC(=O)O)[C@@H]21

# Target: T1, 3-hydroxy-3-methylglutaryl-coenzyme A reductase
# Test: Binding affinity against HMG-CoA reductase in rat liver microsomes
# Design: species or system Microsome
# Details: not given
# Outline: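 Rat liver microsomes (Edwards preparation, stored at -78 °C), 1.3 mg (0.068 mg protein) per 500 μL assay; 150 mM phosphate pH 6.8, 180 mM KCl, 16 mM Na2EDTA, 9 mM DTT, 10.0 mM glucose 6-phosphate, 2.1 mM NADP, 2 U G6P dehydrogenase, 20 μM (R,S)-[3-14C]HMG-CoA; lactones preincubated 30 min at 37 °C for ring opening; inhibitors in DMSO; KOH stop; four concentrations in duplicate; I50 extrapolated from %inhibition vs log concentration.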
row,Ki,Compound
1,1.4 nM,CC[C@H](C)C(=O)O[C@H]1CCC=C2C=C[C@H](C)[C@H](CC[C@@H]3C[C@@H](O)CC(=O)O3)[C@H]21 [MEVASTATIN]
